≈ marks a conversion by molar mass, not a printed value.
Legend:
[1] = biological target: T1, Melanin-concentrating hormone receptor 1 (Homo sapiens, UniProt Q99705); assay: biochemical; assay type: cell-based, CHO-K1
[2] = biological target: T1, Melanin-concentrating hormone receptor 1; assay: Antagonist activity at human MCHR1 expressed in CHO-K1 cells assessed as inhibition of MCH peptide mediated response measuring [3H]inositol phosphate production by IP3-SPA-YSI assay; assay type: functional, cell-based
[3] = biological target: hERG (KCNH2) (Homo sapiens, UniProt Q12809); assay: Inhibition of human ERG at 1 uM
[4] = biological target: Voltage-gated inwardly rectifying potassium channel KCNH2 (Homo sapiens, UniProt Q12809)
[5] = Solubility of the compound in 5% DMSO and 95% PBS after overnight incubation using plate shaker; assay type: physicochemical
Outline: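 A 10 mM DMSO stock was diluted into PBS to a final 500 µM (5% DMSO). The mix was left to precipitate overnight at RT on a plate shaker, then centrifuged. Supernatant absorbance was read at 260, 280 and 620 nm. Solubility is the absorbance ratio of PBS supernatant to an acetonitrile reference (100 and 500 µM). The 620 nm reading was used to exclude visible contamination.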

[6] = Stability in mouse blood assessed as compound remaining after 30 mins by HPLC analysis; assay type: ADME, tissue-based; settings: read-out: Stability
[7] = tested on: Mus musculus; assay: Antiobesity activity in diet induced obese C57BL/6J mouse assessed as decrease in body weight at 30 mg/kg, po bid for 14 days measured at day 14 relative to control; assay type: functional; set-up: scale not given: the % may be the effect or the level left
Outline: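 C57BL/6J mice were fed a high-fat diet (60% calories from fat) for about 3 months, to roughly 45 g average body weight. Animals were grouped by initial weight. Dosing was oral, 30 mg/kg twice daily for 14 days, against vehicle controls (n = 12). Body weight and food intake were recorded daily.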

[8] = AUC (0 to 8 hrs) in Swiss albino mouse plasma at 30 mg/kg, po; assay type: ADME, organism-based; set-up: time < 8 hr, dose 30 mg/kg, route oral
Outline: (§1)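 Swiss Albino mice given a single oral dose of 30 mg/kg. Plasma and brain were sampled over 0–8 h. AUC(0–8), Cmax, Tmax and t1/2 were derived for each matrix.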

[9] = Cmax in Swiss albino mouse plasma at 30 mg/kg, po; assay type: ADME, organism-based; set-up: dose 30 mg/kg, route oral
Outline: as §1

[10] = Tmax in Swiss albino mouse plasma at 30 mg/kg, po; assay type: ADME, organism-based; set-up: dose 30 mg/kg, route oral
Outline: as §1

[11] = Half life in Swiss albino mouse plasma at 30 mg/kg, po; assay type: ADME, organism-based; set-up: dose 30 mg/kg, route oral
Outline: as §1

[12] = AUC (0 to 8 hrs) in Swiss albino mouse brain at 30 mg/kg, po; assay type: ADME, organism-based; set-up: time < 8 hr, dose 30 mg/kg, route oral
Outline: as §1

[13] = Cmax in Swiss albino mouse brain at 30 mg/kg, po; assay type: ADME, organism-based; set-up: dose 30 mg/kg, route oral
Outline: as §1

[14] = Tmax in Swiss albino mouse brain at 30 mg/kg, po; assay type: ADME, organism-based; set-up: dose 30 mg/kg, route oral
Outline: as §1

[15] = Half life in Swiss albino mouse brain at 30 mg/kg, po; assay type: ADME, organism-based; set-up: dose 30 mg/kg, route oral
Outline: as §1

[16] = Metabolic stability in mouse liver microsomes assessed as compound remaining at 10 uM after 30 mins by HPLC analysis; assay type: ADME, Microsome; settings: read-out: Stability
Outline: (§2)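 Compound at 10 µM was incubated with 1 mg/ml mouse or pooled human liver microsomes in 0.1 M phosphate buffer, pH 7.4. Reaction was started with NADPH and run 30 min at 37 °C. Result is % parent remaining.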

[17] = Metabolic stability in human liver microsomes assessed as compound remaining at 10 uM after 30 mins by HPLC analysis; assay type: ADME, Microsome; settings: read-out: Stability
Outline: as §2

[18] = biological target: T1, Melanin-concentrating hormone receptor 1; assay: Antagonist activity at human MCHR1 expressed in CHO-K1 cells assessed as inhibition of MCH peptide mediated response measuring [3H]inositol phosphate production at 10 uM by IP3-SPA-YSI assay; assay type: functional, cell-based; set-up: scale not given: the % may be the effect or the level left
[19] = 5% DMSO and 95% PBS, read-out: solubility

hERG (KCNH2), sequence (Q12809 whole entry): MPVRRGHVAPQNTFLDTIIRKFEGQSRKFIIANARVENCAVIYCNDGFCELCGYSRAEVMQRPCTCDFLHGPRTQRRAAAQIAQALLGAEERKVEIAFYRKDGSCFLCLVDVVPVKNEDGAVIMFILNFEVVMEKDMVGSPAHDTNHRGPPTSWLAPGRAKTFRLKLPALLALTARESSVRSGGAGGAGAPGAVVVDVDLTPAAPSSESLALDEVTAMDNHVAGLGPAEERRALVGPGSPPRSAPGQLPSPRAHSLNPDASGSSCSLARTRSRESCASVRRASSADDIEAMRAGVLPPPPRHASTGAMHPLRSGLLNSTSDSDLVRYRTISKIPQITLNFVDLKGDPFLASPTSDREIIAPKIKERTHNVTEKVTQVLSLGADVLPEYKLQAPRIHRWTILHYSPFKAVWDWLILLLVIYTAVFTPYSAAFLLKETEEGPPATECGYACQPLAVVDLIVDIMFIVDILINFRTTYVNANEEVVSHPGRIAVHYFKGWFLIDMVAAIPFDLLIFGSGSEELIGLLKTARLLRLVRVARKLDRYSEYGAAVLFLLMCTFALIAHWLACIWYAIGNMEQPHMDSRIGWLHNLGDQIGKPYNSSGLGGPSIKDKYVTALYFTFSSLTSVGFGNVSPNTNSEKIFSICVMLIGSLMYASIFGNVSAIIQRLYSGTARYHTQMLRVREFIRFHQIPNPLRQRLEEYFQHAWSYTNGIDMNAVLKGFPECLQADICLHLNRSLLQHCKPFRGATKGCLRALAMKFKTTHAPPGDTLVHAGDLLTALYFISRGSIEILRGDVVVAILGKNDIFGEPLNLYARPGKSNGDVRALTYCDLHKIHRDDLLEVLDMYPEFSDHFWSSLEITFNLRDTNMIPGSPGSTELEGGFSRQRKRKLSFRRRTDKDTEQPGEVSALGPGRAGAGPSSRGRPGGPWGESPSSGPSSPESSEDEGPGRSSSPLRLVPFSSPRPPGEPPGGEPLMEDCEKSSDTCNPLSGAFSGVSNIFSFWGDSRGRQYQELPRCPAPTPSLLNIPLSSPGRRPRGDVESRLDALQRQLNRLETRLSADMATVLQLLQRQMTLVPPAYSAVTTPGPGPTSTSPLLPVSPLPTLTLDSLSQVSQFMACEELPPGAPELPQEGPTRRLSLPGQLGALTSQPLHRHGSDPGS
T1 sequence (Q99705 whole entry): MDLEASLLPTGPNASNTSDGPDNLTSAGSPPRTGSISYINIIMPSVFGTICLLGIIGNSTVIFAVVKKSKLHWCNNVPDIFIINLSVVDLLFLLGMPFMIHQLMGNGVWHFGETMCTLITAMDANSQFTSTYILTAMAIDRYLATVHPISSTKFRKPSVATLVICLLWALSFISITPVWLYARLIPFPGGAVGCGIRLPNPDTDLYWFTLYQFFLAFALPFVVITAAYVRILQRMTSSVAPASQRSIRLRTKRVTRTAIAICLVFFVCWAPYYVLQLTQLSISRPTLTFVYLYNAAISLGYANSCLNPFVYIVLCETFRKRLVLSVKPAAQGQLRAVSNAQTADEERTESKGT
Voltage-gated inwardly rectifying potassium channel KCNH2, sequence (Q12809 whole entry): as the sequence (Q12809 whole entry) above

SMILES | IC50 [1] | IC50 [2] | other results
Cc1nc(N2CCN(C(=O)C(C)C)CC2)nc2ccc(NC(=O)COc3ccc(Cl)cc3)cc12 | 225 nM | 91 nM | –
Cc1nc(N2CCN(C3CC3)CC2)nc2ccc(NC(=O)COc3ccc(Cl)cc3)cc12 | 270 nM | 350 nM | –
Cc1nc(N2CCC(O)(c3cccc(F)c3)CC2)nc2ccc(NC(=O)COc3ccc(OC(F)(F)F)cc3)cc12 | 635 nM | 100 nM | –
Cc1nc(N2CCN(S(C)(=O)=O)CC2)nc2ccc(NC(=O)COc3ccc(Cl)cc3)cc12 | > 10000 nM | > 10000 nM | –
Cc1nc(N2CCC(O)(c3ccc(F)cn3)CC2)nc2ccc(NC(=O)COc3ccc(OC(F)(F)F)cc3)cc12 | 213 nM | 59 nM | –
Cc1nc(N2CCN(C(=O)c3ccccc3)CC2)nc2ccc(NC(=O)COc3ccc(Cl)cc3)cc12 | 7300 nM | > 10000 nM | –
CCC1(O)CCN(c2nc(C)c3cc(NC(=O)COc4ccc(OC(F)(F)F)cc4)ccc3n2)CC1 | 116 nM | 59 nM | –
Cc1nc(N2CCC(C)(O)CC2)nc2ccc(NC(=O)COc3ccc(Cl)cc3)cc12 | 237 nM | 827 nM | –
Cc1nc(N2CCC(O)(C3CCCCC3)CC2)nc2ccc(NC(=O)COc3ccc(OC(F)(F)F)cc3)cc12 | 327 nM | 156 nM | –
Cc1nc(N2CCC(N3CCCC3)CC2)nc2ccc(NC(=O)C(C)Oc3ccc(Cl)cc3)cc12 (stereo unspecified) | 258 nM | 401 nM | solubility [5, 19]: 272 µM (≈ 134 µg/mL); remaining at 0.5 h, 10 µM [16]: 34%; remaining at 0.5 h [6]: 67%; inhibition at 1 µM [3]: 76%
Cc1nc(N2CCN(C(=O)CC(C)C)CC2)nc2ccc(NC(=O)COc3ccc(Cl)cc3)cc12 | 141 nM | 160 nM | –
Cc1nc(N2CCN(C(=O)C3CCC3)CC2)nc2ccc(NC(=O)COc3ccc(OC(F)(F)F)cc3)cc12 | 84 nM | 45 nM | solubility [5, 19]: 4 µM (≈ 2.17 µg/mL); remaining at 0.5 h, 10 µM [16]: 69%; remaining at 0.5 h, 10 µM [17]: 52%; remaining at 0.5 h [6]: 45%
Cc1nc(N2CCN(C(=O)C3CCCCC3)CC2)nc2ccc(NC(=O)COc3ccc(Cl)cc3)cc12 | 116 nM | 1040 nM | –
Cc1nc(N2CCN(C(=O)C3CC3)CC2)nc2ccc(NC(=O)COc3ccc(Cl)cc3)cc12 | 251 nM | 146 nM | –
CCC1(O)CCN(c2nc(C)c3cc(NC(=O)COc4ccc(Cl)cc4)ccc3n2)CC1 | 208 nM | 384 nM | –
Cc1nc(N2CCC(O)(c3ccccc3)CC2)nc2ccc(NC(=O)COc3ccc(OC(F)(F)F)cc3)cc12 | 354 nM | 67 nM | –

SMILES | IC50 [1] | IC50 [2] | other results
Cc1nc(N2CCC(N3CCCC3)CC2)nc2ccc(NC(=O)C(C)(C)Oc3ccc(Cl)cc3)cc12 | > 10000 nM | > 10000 nM | –
Cc1nc(N2CCN(CC(C)(C)C)CC2)nc2ccc(NC(=O)COc3ccc(Cl)cc3)cc12 | 782 nM | 246 nM | –
Cc1nc(N2CCC(O)(C(N)=O)CC2)nc2ccc(NC(=O)COc3ccc(OC(F)(F)F)cc3)cc12 | 636 nM | – | Activity [18]: 72%
Cc1nc(N2CCC(O)CC2)nc2ccc(NC(=O)COc3ccc(Cl)cc3)cc12 | 150 nM | 163 nM | –
Cc1nc(N2CCC(O)(C3CC3)CC2)nc2ccc(NC(=O)COc3ccc(OC(F)(F)F)cc3)cc12 | 101 nM | 33 nM | –
Cc1nc(N2CCC(N)CC2)nc2ccc(NC(=O)COc3ccc(Cl)cc3)cc12 | 150 nM | 610 nM | –
Cc1nc(N2CCN(C3CCCC3)CC2)nc2ccc(NC(=O)COc3ccc(Cl)cc3)cc12 | 96 nM | 150 nM | –
Cc1nc(N2CCN(C)CC2)nc2ccc(NC(=O)COc3ccc(Cl)cc3)cc12 | 220 nM | 3800 nM | –
COCC(=O)N1CCN(c2nc(C)c3cc(NC(=O)COc4ccc(Cl)cc4)ccc3n2)CC1 | 215 nM | 295 nM | –
COC1CCN(c2nc(C)c3cc(NC(=O)COc4ccc(Cl)cc4)ccc3n2)CC1 | 213 nM | 181 nM | –
Cc1nc(N2CCC(O)CC2)nc2ccc(NC(=O)C(C)(C)Oc3ccc(Cl)cc3)cc12 | > 10000 nM | > 10000 nM | –
Cc1nc(N2CCN(C(=O)C3CCC3)CC2)nc2ccc(NC(=O)COc3ccc(Cl)cc3)cc12 | 325 nM | 158 nM | –
Cc1nc(N2CCCCC2)nc2ccc(NC(=O)COc3ccc(Cl)cc3)cc12 | 180 nM | 305 nM | –
Cc1nc(N2CCC(O)(c3ccc(F)cc3)CC2)nc2ccc(NC(=O)COc3ccc(OC(F)(F)F)cc3)cc12 | 150 nM | 55 nM | –
Cc1nc(N2CCN(C(=O)C3CCCC3)CC2)nc2ccc(NC(=O)COc3ccc(Cl)cc3)cc12 | 305 nM | 350 nM | –
CCN1CCN(c2nc(C)c3cc(NC(=O)COc4ccc(Cl)cc4)ccc3n2)CC1 | 690 nM | – | –

These reach a lower IC50 [1]. Values come first.

IC50 [1] | IC50 [2] | SMILES | other results
10 nM | 14 nM | Cc1nc(N2CCC(C(=O)C3CC3)CC2)nc2ccc(NC(=O)COc3ccc(OC(F)(F)F)cc3)cc12 | inhibition at 1 µM [3]: 32%
20 nM | 81 nM | Cc1nc(N2CCC(N3CCCC3)CC2)nc2ccc(NC(=O)COc3ccc(Cl)cc3)cc12 | IC50 [4]: 450 nM
19 nM | 4 nM | Cc1nc(N2CCC(N3CCCC3=O)CC2)nc2ccc(NC(=O)COc3ccc(OC(F)(F)F)cc3)cc12 | IC50 [4]: 3700 nM
7 nM | 4 nM | Cc1nc(N2CCC(NC(=O)NC(C)C)CC2)nc2ccc(NC(=O)COc3ccc(Cl)cc3)cc12 | solubility ([5]; buffer): Insoluble
79 nM | 27 nM | Cc1nc(N2CCC(O)(C3CCC3)CC2)nc2ccc(NC(=O)COc3ccc(OC(F)(F)F)cc3)cc12 | inhibition at 1 µM [3]: 31%
22 nM | 80 nM | Cc1nc(N2CCC(N)CC2)nc2ccc(NC(=O)COc3ccc(OC(F)(F)F)cc3)cc12 | –
6 nM | 16 nM | Cc1nc(N2CCC(N3CCOCC3)CC2)nc2ccc(NC(=O)COc3ccc(OC(F)(F)F)cc3)cc12 | solubility [5, 19]: 12 µM (≈ 6.55 µg/mL); remaining at 0.5 h [6]: 29%; Activity [7]: 12%; AUC(0-t) at 8 h [8]: 1.02 µM·h; Cmax [9]: 430 nM; Tmax [10]: 1 h; half-life [11]: 3 h; AUC(0-t) at 8 h [12]: 6.21 µM·h; Cmax [13]: 2660 nM; Tmax [14]: 1 h; half-life [15]: 1.7 h
31 nM | 120 nM | Cc1nc(N2CCC(N3CCCC3)CC2)nc2ccc(NC(=O)COc3ccc(OC(F)(F)F)cc3)cc12 | –
7 nM | 31 nM | Cc1nc(N2CCN(C3CCOCC3)CC2)nc2ccc(NC(=O)COc3ccc(OC(F)(F)F)cc3)cc12 | –
36 nM | 33 nM | Cc1nc(N2CCN(C(=O)C(C)C)CC2)nc2ccc(NC(=O)COc3ccc(OC(F)(F)F)cc3)cc12 | –
15 nM | 54 nM | Cc1nc(N2CCC(NC(=O)C(C)C)CC2)nc2ccc(NC(=O)COc3ccc(Cl)cc3)cc12 | solubility [5, 19]: 205 µM (≈ 102 µg/mL); remaining at 0.5 h, 10 µM [16]: 9%; remaining at 0.5 h, 10 µM [17]: 23%
17 nM | 9 nM | Cc1nc(N2CCC(C(=O)NC(C)C)CC2)nc2ccc(NC(=O)COc3ccc(OC(F)(F)F)cc3)cc12 | –
23 nM | 32 nM | Cc1nc(N2CCC(C(N)=O)CC2)nc2ccc(NC(=O)COc3ccc(OC(F)(F)F)cc3)cc12 | –
9 nM | 3 nM | Cc1nc(N2CCC(C(=O)NC3CC3)CC2)nc2ccc(NC(=O)COc3ccc(OC(F)(F)F)cc3)cc12 | –
45 nM | 115 nM | Cc1nc(N2CCN(C3CCOCC3)CC2)nc2ccc(NC(=O)COc3ccc(Cl)cc3)cc12 | solubility [5, 19]: 15 µM (≈ 7.44 µg/mL); remaining at 0.5 h, 10 µM [16]: 1%; remaining at 0.5 h, 10 µM [17]: 39%
47 nM | 18 nM | Cc1nc(N2CCC(C(=O)N(C)C)CC2)nc2ccc(NC(=O)COc3ccc(OC(F)(F)F)cc3)cc12 | –
49 nM | 30 nM | Cc1nc(N2CCN(C(=O)C3CC3)CC2)nc2ccc(NC(=O)COc3ccc(OC(F)(F)F)cc3)cc12 | solubility [5, 19]: 8 µM (≈ 4.24 µg/mL); remaining at 0.5 h, 10 µM [16]: 43%; remaining at 0.5 h, 10 µM [17]: 59%
15 nM | 25 nM | Cc1nc(N2CCC(C(=O)NC(C)C)CC2)nc2ccc(NC(=O)COc3ccc(Cl)cc3)cc12 | solubility [5, 19]: 132 µM (≈ 65.5 µg/mL); remaining at 0.5 h, 10 µM [16]: 11%; remaining at 0.5 h, 10 µM [17]: 70%; remaining at 0.5 h [6]: 49%
